In ChEMBL document CHEMBL5724801, “EUbOPEN Chemogenomics Library - Multiplex” (2024):
Several values for one entry are separate records, joined by “and”; a condition that tells them apart may be missing. Identical values can stand only once.

Tested on: HEK-293T
Experiment: Multiplex assay against HEK293T
Format: toxicity, cell-based
Settings: human
In short: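 Compound was added to live cells that had been stained at seeding with Hoechst33342, BioTracker Green Microtubule Cytoskeleton Dye, MitoTracker Red and Annexin V Alexa Fluor 680, and imaging followed on a CQ1 microscope at 37°C and 5% CO2. CellPathfinder machine-learning gating divided cells into Hoechst high-intensity objects or normal cells, normal cells into healthy, pyknosed or fragmented nuclei, and pyknosed cells into mitotic or apoptotic. Tubulin, mitochondrial-mass and membrane-permeability phenotypes are per cents of healthy-nucleus cells.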

[1] = 12 h, 1 µM, compound concentration 1 uM
[2] = 12 h, 10 µM, compound concentration 10 uM
[3] = 24 h, 1 µM, compound concentration 1 uM
[4] = 24 h, 10 µM, compound concentration 10 uM
[5] = 48 h, 1 µM, compound concentration 1 uM
[6] = 48 h, 10 µM, compound concentration 10 uM

CC(=O)NCC(=O)N1[C@@H]2CC[C@H]1c1ccc(Nc3ncc(C(F)(F)F)c(NC4CCC4)n3)cc12 [PF-03814735]
Population Apoptotic (%) [1]: 13.45% and 7.26%
Population Fragmented Nuclei (%) [1]: 1.8% and 4%
Population Hoechst High Intensity Objects (%) [1]: 0.36% and 0%
Population Membrane Permeable-Phenotype (%) [1]: 0% and 5%
Population Mitochondria Different-Phenotype (%) [1]: 42.86% and 15%
Population Mitotic Cells (%) [1]: 86.55% and 92.74%
Population Normal (%) [1]: 99.64% and 100%
Population Pyknosed Nuclei (%) [1]: 42.81% and 82.67%
Total Cell Count [1]: 279 and 150
Population Apoptotic (%) [2]: 22.73% and 21.78%
Population Fragmented Nuclei (%) [2]: 2.61% and 0.88%
Population Hoechst High Intensity Objects (%) [2]: 0.65% and 0%
Population Membrane Permeable-Phenotype (%) [2]: 0%
Population Mitochondria Different-Phenotype (%) [2]: 27.87% and 27.27%
Population Mitotic Cells (%) [2]: 77.27% and 78.22%
Population Normal (%) [2]: 99.35% and 100%
Population Pyknosed Nuclei (%) [2]: 57.52% and 89.38%
Population Tubulin-Different-Phenotype (%) [2]: 75.41% and 45.45%
Total Cell Count [2]: 154 and 113
Population Apoptotic (%) [3]: 21.25% and 13.04%
Population Fragmented Nuclei (%) [3]: 1.47% and 2.07%
Population Healthy Nuclei (%) [3]: 75.07% and 34.48%
Population Hoechst High Intensity Objects (%) [3]: 0%
Population Membrane Permeable-Phenotype (%) [3]: 0.78% and 4%
Population Mitochondria Different-Phenotype (%) [3]: 20.31% and 10%
Population Mitotic Cells (%) [3]: 78.75% and 86.96%
Population Normal (%) [3]: 100%
Population Pyknosed Nuclei (%) [3]: 23.46% and 63.45%
Total Cell Count [3]: 341 and 145
Population Apoptotic (%) [4]: 65.09% and 50.43%
Population Fragmented Nuclei (%) [4]: 0.99% and 0.8%
Population Hoechst High Intensity Objects (%) [4]: 0%
Population Membrane Permeable-Phenotype (%) [4]: 0%
Population Mitochondria Different-Phenotype (%) [4]: 90.53% and 33.33%
Population Mitotic Cells (%) [4]: 34.91% and 49.57%
Population Normal (%) [4]: 100%
Population Pyknosed Nuclei (%) [4]: 52.22% and 92%
Total Cell Count [4]: 203 and 125
Population Apoptotic (%) [5]: 15.15% and 12.5%
Population Fragmented Nuclei (%) [5]: 5.66% and 2.01%
Population Healthy Nuclei (%) [5]: 86.88% and 71.14%
Population Hoechst High Intensity Objects (%) [5]: 0%
Population Membrane Permeable-Phenotype (%) [5]: 3.65% and 1.89%
Population Mitotic Cells (%) [5]: 84.85% and 87.5%
Population Normal (%) [5]: 100%
Total Cell Count [5]: 442 and 149
Population Apoptotic (%) [6]: 68.24% and 37.78%
Population Fragmented Nuclei (%) [6]: 2.53% and 2.44%
Population Healthy Nuclei (%) [6]: 61.6% and 24.39%
Population Hoechst High Intensity Objects (%) [6]: 0%
Population Membrane Permeable-Phenotype (%) [6]: 0.68% and 0%
Population Mitochondria Different-Phenotype (%) [6]: 97.95% and 76.67%
Population Mitotic Cells (%) [6]: 31.76% and 62.22%
Population Normal (%) [6]: 100%
Population Pyknosed Nuclei (%) [6]: 35.86% and 73.17%
Total Cell Count [6]: 237 and 123

Cc1c(Cc2ccc3ccccc3n2)c2cc(F)ccc2n1CC(=O)O [TIMAPIPRANT]
Population Apoptotic (%) [1]: 42%
Population Fragmented Nuclei (%) [1]: 7% and 6%
Population Healthy Nuclei (%) [1]: 80%
Population Hoechst High Intensity Objects (%) [1]: 10% and 7%
Population Membrane Permeable-Phenotype (%) [1]: 0%
Population Mitochondria Different-Phenotype (%) [1]: 36% and 55%
Population Mitotic Cells (%) [1]: 57%
Population Normal (%) [1]: 89% and 92%
Population Pyknosed Nuclei (%) [1]: 11% and 12%
Population Tubulin-Different-Phenotype (%) [1]: 20% and 16%
Total Cell Count [1]: 394 and 280
Population Apoptotic (%) [2]: 32% and 33%
Population Fragmented Nuclei (%) [2]: 7% and 6%
Population Healthy Nuclei (%) [2]: 78%
Population Hoechst High Intensity Objects (%) [2]: 6% and 5%
Population Membrane Permeable-Phenotype (%) [2]: 0%
Population Mitochondria Different-Phenotype (%) [2]: 55% and 63%
Population Mitotic Cells (%) [2]: 67% and 66%
Population Normal (%) [2]: 93% and 94%
Population Pyknosed Nuclei (%) [2]: 14% and 15%
Population Tubulin-Different-Phenotype (%) [2]: 38% and 28%
Total Cell Count [2]: 434 and 354
Population Apoptotic (%) [3]: 31% and 53%
Population Fragmented Nuclei (%) [3]: 10% and 7%
Population Healthy Nuclei (%) [3]: 81% and 83%
Population Hoechst High Intensity Objects (%) [3]: 4% and 5%
Population Membrane Permeable-Phenotype (%) [3]: 1% and 0%
Population Mitochondria Different-Phenotype (%) [3]: 20% and 38%
Population Mitotic Cells (%) [3]: 68% and 46%
Population Normal (%) [3]: 95% and 94%
Population Pyknosed Nuclei (%) [3]: 8%
Population Tubulin-Different-Phenotype (%) [3]: 15%
Total Cell Count [3]: 516 and 381
Population Apoptotic (%) [4]: 32% and 37%
Population Fragmented Nuclei (%) [4]: 7% and 12%
Population Healthy Nuclei (%) [4]: 78% and 77%
Population Hoechst High Intensity Objects (%) [4]: 4% and 5%
Population Membrane Permeable-Phenotype (%) [4]: 0%
Population Mitochondria Different-Phenotype (%) [4]: 31% and 44%
Population Mitotic Cells (%) [4]: 67% and 62%
Population Normal (%) [4]: 95% and 94%
Population Pyknosed Nuclei (%) [4]: 13% and 10%
Population Tubulin-Different-Phenotype (%) [4]: 28% and 20%
Total Cell Count [4]: 560 and 475
Population Apoptotic (%) [5]: 26% and 17%
Population Fragmented Nuclei (%) [5]: 13% and 15%
Population Healthy Nuclei (%) [5]: 78% and 76%
Population Hoechst High Intensity Objects (%) [5]: 2% and 3%
Population Membrane Permeable-Phenotype (%) [5]: 1% and 0%
Population Mitochondria Different-Phenotype (%) [5]: 9% and 25%
Population Mitotic Cells (%) [5]: 73% and 82%
Population Normal (%) [5]: 97% and 96%
Population Pyknosed Nuclei (%) [5]: 8%
Population Tubulin-Different-Phenotype (%) [5]: 6% and 12%
Total Cell Count [5]: 799 and 566
Population Apoptotic (%) [6]: 33% and 36%
Population Fragmented Nuclei (%) [6]: 10% and 14%
Population Healthy Nuclei (%) [6]: 79% and 78%
Population Hoechst High Intensity Objects (%) [6]: 4%
Population Membrane Permeable-Phenotype (%) [6]: 1% and 0%
Population Mitochondria Different-Phenotype (%) [6]: 24% and 33%
Population Mitotic Cells (%) [6]: 66% and 63%
Population Normal (%) [6]: 95%
Population Pyknosed Nuclei (%) [6]: 9% and 6%
Population Tubulin-Different-Phenotype (%) [6]: 17% and 16%
Total Cell Count [6]: 752 and 630
